Article PMC8900268 (Journal of medicinal chemistry, 2021)

How the values were obtained:
MOLT-4 cells [1] = assay: MTS cell viability assay in MOLT-4 cells; assay type: cell-based; settings: Homo sapiens, MOLT-4, 48 h, read-out: IC50, cell-killing potency in MOLT-4
RS4;11 cells = assay: MTS cell viability assay in RS4; assay type: cell-based; settings: for IC50: Homo sapiens, RS4-11, 48 h, read-out: IC50, cell-killing potency in RS4;11; for activity loss (IC50 change) after pre-treatment with VHL-032: RS4;11 cells, 48 h, pre-treatment with VHL-032 (10 μM)
BCL-XL [2] = target: BCL-XL (Homo sapiens, UniProt P40337+Q07817); assay: AlphaScreen displacement binding assay, BCL-XL; settings: displacement of Biotin-Bad
BCL-2 [3] = target: BCL-2 (Homo sapiens, UniProt P10415+P40337); assay: AlphaScreen displacement binding assay, BCL-2; settings: displacement of Biotin-Bim
[4] = target: {BCL-2:compound:VCB} ternary complexes (Homo sapiens, UniProt P10415+P40337); assay: NanoBRET ternary complex formation with BCL-2 and VCB in live 293T cells; assay type: cell-based; settings: 6 h
Method in brief: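 HEK 293T cells were transfected with 1 μg HaloTag-VHL, 10 ng HiBit-BCL-2 and 10 ng LgBit. After 24 h, 2×10^4 cells/well were placed in phenol-red-free Opti-MEM with 4% FBS ± HaloTag NanoBRET 618 ligand overnight at 37 °C. Serially diluted test compound was added for 6 h, then Nano-Glo substrate. mBRET ratio calculated. Mean ± s.e.m. of two independent experiments in triplicate.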

BCL-2:Bim interaction = BCL-2:Bim interaction (Homo sapiens, UniProt P10415); assay: Co-immunoprecipitation of Bim with BCL-2 in RS4; assay type: cell-based; settings: RS4;11 cells, 12 h, immunoprecipitation with BCL-2
Method in brief: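 RS4;11 cells were treated with test compound for 12 h, ±VHL-032. Lysis in IP buffer with protease/phosphatase inhibitors, then 15000 rpm spin. 1 mg lysate was precleared with mouse IgG and protein A/G agarose for 1 h at 4 °C. IP with 2 μg anti-BCL-2 (or IgG) overnight at 4 °C, then beads for 2 h. After three washes, immunoblotted for Bim. Inputs probed for Bim, BCL-2 and β-actin. Two independent experiments.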

MOLT-4 cells [5] = settings: ref 10a; cited from earlier work
human platelets = settings: earlier study; ref 10a; cited from earlier work
BCL-XL with VCB = BCL-XL with VCB (Homo sapiens, UniProt P40337+Q07817); assay: AlphaLISA cell-free ternary complex formation, BCL-XL and VCB; assay type: biochemical
Method in brief: (§1)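 Recombinant His-tagged BCL-2 or BCL-XL and GST-tagged VHL–elongin B–elongin C–Cul2 (VCB) were each added at 20 nM with a 4× serial dilution of test compound. Buffer: 25 mM HEPES pH 7.5, 100 mM NaCl, 0.1% BSA, 0.005% Tween 20. Incubation 30 min at room temperature, then glutathione donor beads for 15 min and anti-His acceptor beads for 45 min, both in the dark. AlphaLISA luminescence plotted against log concentration.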

BCL-2 with VCB = BCL-2 with VCB (Homo sapiens, UniProt P10415+P40337); assay: AlphaLISA cell-free ternary complex formation, BCL-2 and VCB; assay type: biochemical
Method in brief: as §1

BCL-XL [6] = target: T1, BCL-XL (Homo sapiens, UniProt Q07817); assay: BCL-XL degradation in MOLT-4 cells by western blotting; assay type: cell-based
Method in brief: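 MOLT-4 cells were exposed to test compound for 16 h across a concentration range. Other arms: 100 nM time course; 100 nM for 16 h, then washout; and pretreatment with 10 μM VHL-032 or 1 μM MG-132 before 12 h exposure. Lysates were immunoblotted for BCL-XL and β-actin. Band densities were normalised to β-actin. Mean ± SD of three independent experiments in triplicate.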

BCL-XL [7] = target: T1, BCL-XL; assay: BCL-XL protein levels in human platelets by western blotting; assay type: cell-based; settings: 16 h treatment
Method in brief: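 Platelets came from purchased human platelet-rich plasma in acid citrate buffer with 1 μM PGE1 and 0.2 units/mL apyrase (final). They were pelleted at 1200 g for 10 min, washed and resuspended in HEPES Tyrode's buffer with the same PGE1/apyrase. Platelets were treated with test compound for 16 h, then immunoblotted for BCL-XL.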

BCL-2 [8] = target: BCL-2 (Homo sapiens, UniProt P10415); assay: BCL-2 degradation by western blotting in MOLT-4 and RS4; assay type: cell-based; settings: 16 h
NCI-H146 cells = assay: Cell viability assay in NCI-H146 cells; assay type: cell-based; settings: BCL-2/BCL-XL dual-dependent cells
Method in brief: (§2)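 Cells were seeded at 50,000/well in complete medium and dosed 30 min later at nine concentrations in triplicate. Viability was read by MTS after 48 h. Percentage viability was fitted by non-linear regression.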

NCI-H211 cells = assay: Cell viability assay in NCI-H211 cells; assay type: cell-based; settings: BCL-2/BCL-XL dual-dependent cells
Method in brief: as §2

BCL-XL [9] = target: T1, BCL-XL; assay: BCL-XL degradation in HEK 293T cells by immunoblotting; assay type: cell-based
Method in brief: (§3)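 HEK 293T cells grown in DMEM with 10% FBS and 1% penicillin–streptomycin at 37 °C, 5% CO2, then treated with test compound. Lysates made with protease/phosphatase inhibitors, run on 4–20% Tris-glycine gels and transferred to PVDF. Blocked in 5% milk/TBS-Tween. Primary antibodies overnight at 4 °C, HRP secondary, ECL detection. Cleaved PARP probed as apoptosis marker.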

MCL-1 = MCL-1 levels in HEK 293T cells by immunoblotting; assay type: cell-based
Method in brief: as §3

MOLT-4 cells [10] = assay: Apoptosis induction in MOLT-4 cells; assay type: cell-based, human; settings: caspase-3 mediated
Method in brief: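 MOLT-4 cells were given test compound for 16 h, then immunoblotted for cleaved and full caspase-3, cleaved and full PARP, and β-actin. Separately, cells (5×10^4/well) were pretreated ±2 μM QVD for 4 h, then given 10 nM compound for 48 h. Read by immunoblot, or by Annexin-V–Alexa Fluor 647 (1:50) plus PI (10 μg/mL) staining for 30 min at room temperature in the dark, then flow cytometry.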

| SMILES | activity loss (IC50 change) after pre-treatment with VHL-032 (RS4;11 cells) | formation of {BCL-2:compound:VCB} ternary complexes in live cells [4] | effect on BCL-2:Bim interaction (BCL-2:Bim interaction) | formation of ternary complexes with BCL-XL and VCB (BCL-XL with VCB) | formation of ternary complexes with BCL-2 and VCB (BCL-2 with VCB) | BCL-XL degradation (in words) (BCL-XL [6]) | IC50 (RS4;11 cells) | other results |
| --- | --- | --- | --- | --- | --- | --- | --- | --- |
| Cc1ncsc1-c1ccc([C@H](C)NC(=O)[C@@H]2C[C@@H](O)CN2C(=O)[C@@H](NC(=O)CCCCCC(=O)N2CCN(CC[C@H](CSc3ccccc3)Nc3ccc(S(=O)(=O)NC(=O)c4ccc(N5CCN(CC6=C(c7ccc(Cl)cc7)CCC(C)(C)C6)CC5)cc4)cc3S(=O)(=O)C(F)(F)F)CC2)C(C)(C)C)cc1 [DT2216] | no significant IC50 value changes | could not | minimal effect | – | – | – | 212 ± 27.4 nM | IC50 (MOLT-4 cells [1]): 75.3 ± 9.1 nM; Kd (BCL-XL [2]; Kd BCL-XL w VHL, ternary binding, with GST-VCB): 2.18 ± 0.51 nM; Kd (BCL-XL [2]; Kd BCL-XL w/o VHL, binary binding, without VCB): 7.58 ± 0.62 nM; Kd (BCL-2 [3]; Kd BCL-2 w VHL, ternary binding, with GST-VCB): 1.46 ± 0.41 nM; Kd (BCL-2 [3]; Kd BCL-2 w/o VHL, binary binding, without VCB): 2.25 ± 0.33 nM; fold more potent than warhead ABT-263 against MOLT-4 (MOLT-4 cells [5]): 4 fold; selectivity for MOLT-4 over human platelets (human platelets): ~ 200 fold |
| Cc1ncsc1-c1ccc([C@H](C)NC(=O)[C@@H]2C[C@@H](O)CN2C(=O)[C@@H](NC(=O)CCCCCC(=O)NCC2(C)CCC(c3ccc(Cl)cc3)=C(CN3CCN(c4ccc(C(=O)NS(=O)(=O)c5ccc(N[C@H](CCN6CCOCC6)CSc6ccccc6)c(S(=O)(=O)C(F)(F)F)c5)cc4)CC3)C2)C(C)(C)C)cc1 (stereo partly drawn) [PP2, N^1-((4’-Chloro-4-methyl-6-((4-(4-(((4-(((R)-4-morpholino-1-(phenylthio)butan-2-yl)amino)-3-((trifluoromethyl)sulfonyl)phenyl)sulfonyl)carbamoyl)phenyl)piperazin-1-yl)methyl)-2,3,4,5-tetrahydro-[1,1’-biphenyl]-4-yl)methyl)-N^7-((S)-1-((2S,4R)-4-hydroxy-2-(((S)-1-(4-(4-methylthiazol-5-yl)phenyl)ethyl)carbamoyl)pyrrolidin-1-yl)-3,3-dimethyl-1-oxobutan-2-yl)heptanediamide] | – | – | – | – | – | – | 234 ± 21.6 nM | – |
| Cc1ncsc1-c1ccc([C@H](C)NC(=O)[C@@H]2C[C@@H](O)CN2C(=O)[C@@H](NC(=O)CCCCCCCCC(=O)NCC2(C)CCC(c3ccc(Cl)cc3)=C(CN3CCN(c4ccc(C(=O)NS(=O)(=O)c5ccc(N[C@H](CCN6CCOCC6)CSc6ccccc6)c(S(=O)(=O)C(F)(F)F)c5)cc4)CC3)C2)C(C)(C)C)cc1 (stereo partly drawn) [PP5, N^1-((4’-Chloro-4-methyl-6-((4-(4-(((4-(((R)-4-morpholino-1-(phenylthio)butan-2-yl)amino)-3-((trifluoromethyl)sulfonyl)phenyl)sulfonyl)carbamoyl)phenyl)piperazin-1-yl)methyl)-2,3,4,5-tetrahydro-[1,1’-biphenyl]-4-yl)methyl)-N^10-((S)-1-((2S,4R)-4-hydroxy-2-(((S)-1-(4-(4-methylthiazol-5-yl)phenyl)ethyl)carbamoyl)pyrrolidin-1-yl)-3,3-dimethyl-1-oxobutan-2-yl)decanediamide] | – | able to form | – | – | – | – | – | – |
| Cc1ncsc1-c1ccc([C@H](C)NC(=O)[C@@H]2C[C@@H](O)CN2C(=O)[C@@H](NC(=O)CCCCCCCCC(=O)NC[C@@]2(C)CCC(c3ccc(Cl)cc3)=C(CN3CCN(c4ccc(C(=O)NS(=O)(=O)c5ccc(N[C@H](CCN6CCOCC6)CSc6ccccc6)c(S(=O)(=O)C(F)(F)F)c5)cc4)CC3)C2)C(C)(C)C)cc1 [PZ703a, N^1-(((S)-4’-Chloro-4-methyl-6-((4-(4-(((4-(((R)-4-morpholino-1-(phenylthio)butan-2-yl)amino)-3-((trifluoromethyl)sulfonyl)phenyl)sulfonyl)carbamoyl)phenyl)piperazin-1-yl)methyl)-2,3,4,5-tetrahydro-[1,1’-biphenyl]-4-yl)methyl)-N^10-((S)-1-((2S,4R)-4-hydroxy-2-(((S)-1-(4-(4-methylthiazol-5-yl)phenyl)ethyl)carbamoyl)pyrrolidin-1-yl)-3,3-dimethyl-1-oxobutan-2-yl)decanediamide] | 2.6 fold | able to form | – | can form stable ternary complexes | can form stable ternary complexes | – | – | – |

Now from value to compound, other results behind:

| activity loss (IC50 change) after pre-treatment with VHL-032 (RS4;11 cells) | formation of {BCL-2:compound:VCB} ternary complexes in live cells [4] | effect on BCL-2:Bim interaction (BCL-2:Bim interaction) | formation of ternary complexes with BCL-XL and VCB (BCL-XL with VCB) | formation of ternary complexes with BCL-2 and VCB (BCL-2 with VCB) | BCL-XL degradation (in words) (BCL-XL [6]) | SMILES | IC50 (RS4;11 cells) | other results |
| --- | --- | --- | --- | --- | --- | --- | --- | --- |
| – | able to form | can inhibit BCL-2:Bim interaction | can form stable ternary complexes | can form stable ternary complexes | rapid and durable BCL-XL degradation | Cc1ncsc1-c1ccc([C@H](C)NC(=O)[C@@H]2C[C@@H](O)CN2C(=O)[C@@H](NC(=O)CCCCCCCCC(=O)NC[C@]2(C)CCC(c3ccc(Cl)cc3)=C(CN3CCN(c4ccc(C(=O)NS(=O)(=O)c5ccc(N[C@H](CCN6CCOCC6)CSc6ccccc6)c(S(=O)(=O)C(F)(F)F)c5)cc4)CC3)C2)C(C)(C)C)cc1 [PZ703b, N^1-(((R)-4’-Chloro-4-methyl-6-((4-(4-(((4-(((R)-4-morpholino-1-(phenylthio)butan-2-yl)amino)-3-((trifluoromethyl)sulfonyl)phenyl)sulfonyl)carbamoyl)phenyl)piperazin-1-yl)methyl)-2,3,4,5-tetrahydro-[1,1’-biphenyl]-4-yl)methyl)-N^10-((S)-1-((2S,4R)-4-hydroxy-2-(((S)-1-(4-(4-methylthiazol-5-yl)phenyl)ethyl)carbamoyl)pyrrolidin-1-yl)-3,3-dimethyl-1-oxobutan-2-yl)decanediamide] | – | effect on BCL-XL protein levels in platelets (BCL-XL [7]): did not cause significant changes; BCL-2 degradation (in words) (BCL-2 [8]): did not observe significant BCL-2 degradation; killing of NCI-H146 cells (NCI-H146 cells): efficiently kill; killing of NCI-H211 cells (NCI-H211 cells): efficiently kill; BCL-XL degradation in HEK 293T cells (BCL-XL [9]): effectively induce BCL-XL degradation; MCL-1 decrease in HEK 293T cells (MCL-1): no MCL-1 decrease was observed; induction of apoptosis in MOLT-4 cells (MOLT-4 cells [10]): potently induced apoptosis |
| no significant IC50 value changes | could not | minimal effect | – | – | did not induce BCL-XL degradation | Cc1ncsc1-c1ccc([C@H](C)NC(=O)[C@@H]2C[C@H](O)CN2C(=O)[C@@H](NC(=O)CCCCCCCCC(=O)NC[C@]2(C)CCC(c3ccc(Cl)cc3)=C(CN3CCN(c4ccc(C(=O)NS(=O)(=O)c5ccc(N[C@H](CCN6CCOCC6)CSc6ccccc6)c(S(=O)(=O)C(F)(F)F)c5)cc4)CC3)C2)C(C)(C)C)cc1 [PZ703b-NC] | – | – |
